Compound activity deposited in PubChem by Sanford-Burnham Center for Chemical Genomics.
Sampled rows, rich in hits. Any-hit rate of the full collection: about 2.3%.
STEP inh = STEP (human) phosphatase inhibition; hit rate 0.25% among 360,000; inhibition, % at 20 µM; recombinant STEP, OMFP fluorogenic substrate, fluorescence; AID 588621; P54829;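 active = inhibition at 20 µM, scaled per plate between control wells, above about 37%, limit read from the data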;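 also: 0% = DMSO with enzyme and substrate and 100% = substrate only without enzyme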
Target sequence (P54829 whole entry, looked up): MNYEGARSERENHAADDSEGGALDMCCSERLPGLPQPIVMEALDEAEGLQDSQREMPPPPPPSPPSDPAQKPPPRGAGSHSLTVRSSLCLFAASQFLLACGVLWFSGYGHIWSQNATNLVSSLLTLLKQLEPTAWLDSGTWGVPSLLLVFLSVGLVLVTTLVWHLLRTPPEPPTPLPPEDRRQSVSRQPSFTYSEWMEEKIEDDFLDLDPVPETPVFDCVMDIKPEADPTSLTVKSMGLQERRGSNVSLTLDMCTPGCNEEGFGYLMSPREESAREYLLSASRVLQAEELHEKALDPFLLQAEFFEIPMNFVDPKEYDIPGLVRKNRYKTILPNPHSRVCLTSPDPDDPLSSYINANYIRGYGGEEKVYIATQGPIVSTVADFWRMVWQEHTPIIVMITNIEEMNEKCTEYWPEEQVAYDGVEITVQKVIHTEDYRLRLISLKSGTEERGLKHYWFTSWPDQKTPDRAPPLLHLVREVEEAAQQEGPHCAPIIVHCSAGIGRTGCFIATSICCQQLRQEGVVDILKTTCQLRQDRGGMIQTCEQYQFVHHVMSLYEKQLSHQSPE
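Also added – OMFP at 25 µM · Test system – STEP tyrosine phosphatase · Technique – FITC-channel fluorescence of OMFP product · Schedule – 20 min at room temperature, dark · Evaluation – control-normalized % inhibition with plate pattern correction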
Scp-1 inhibitor = inhibitors of human Scp-1 phosphatase. Q9GZU7. hit rate 0.88% among 340,000. inhibition, % at 20 µM. Recombinant Scp1, phosphopeptide, malachite green phosphate absorbance;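 active = inhibition above about 50% at 20 µM, limit read from the data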;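 also: plate controls were DMSO wells with enzyme for no effect and wells lacking enzyme for full effect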
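Test system – truncated SCP-1 phosphatase (76-261aa) · Reagent – Phosphorylated 17-residue peptide substrate · Incubation – 45 min room-temperature reaction, 5 min colour, 30 min stabiliser · Detection – colorimetric phosphate reagent with accelerator and stabiliser, absorbance at 630 nm · Measure – % inhibition at 20 µM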
LMPTP inh = LMPTP (human) inhibition. hit rate 0.22% among 360,000. inhibition, % at 20 µM. P24666. recombinant LMPTP-A, OMFP fluorogenic substrate, fluorescence intensity;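 active = compounds that cut the enzyme signal by at least half of the control window in the single-dose screen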;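 also: plate controls were DMSO wells with enzyme plus substrate for no effect and substrate without enzyme for full effect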
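Assay system: LMPTP-A, protein tyrosine phosphatase of low molecular weight / Medium: pH 6.0 Bis-Tris buffer with DTT and Triton X-100 / Schedule: 50 min enzyme reaction at room temperature, protected from light / Measured by: endpoint fluorescence intensity from OMFP dephosphorylation / Read-out basis: % inhibition relative to no-enzyme and uninhibited control wells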
DNMT1 inh = blocks human DNA methyltransferase DNMT1; P26358; DNMT1 molecular beacon, Hinp1I cleavage, fluorescence; AID 588458; hit rate 0.83% among 360,000; inhibition (reported as % activation of signal), % at 10 µM; in the data active = inhibition above about 50%
NadD inh = NadD (S. aureus) enzyme inhibition; purified NadD enzyme, colorimetric absorbance read-out; inhibition, % at 20 µM; hit rate 0.78% among 360,000; AID 602399; in the data active = inhibition above about 26%
SUMO1 PPI mod = SUMO1-SIM interaction modulation. P63165. SUMO1 binding to a labelled peptide, TR-FRET, 1 h. inhibition, % at 20 µM. hit rate 0.33% among 360,000; in the data active = inhibition above about 37%
Scp1 confirm = confirmation of human Scp-1 phosphatase inhibitors | shares compounds with Scp-1 inhibitor | recombinant SCP-1 catalytic domain, phosphate release, malachite green absorbance | inhibition, % at 20 µM | hit rate 61% among 2,500 | AID 540281;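 also: plate controls were DMSO with enzyme for no effect and buffer wells lacking enzyme for full effect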
MG interference = colorimetric interference in Scp-1 counter-screen | shares compounds with Scp-1 inhibitor | 2,500 tested, under 10 active | Colorimetric interference counterscreen, malachite green absorbance 630 nm | AID 540313 | apparent inhibition (interference), % at 20 µM;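 also: compounds added after enzyme reaction finished so only phosphate colour detection is probed; plate controls were DMSO wells with completed Scp-1 reaction for no effect and substrate wells lacking enzyme for full effect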
Scp1 DSF = binds human Scp-1, shifting its melting temperature; Recombinant SCP1, Sypro Orange thermal shift Tm; thermal shift relative to vanadate control, % at 40 µM; AID 540329; hit rate 25% among 1,500; shares compounds with Scp-1 inhibitor;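 active = substances whose mean melting-temperature shift, as a percentage of the reference inhibitor's shift, reaches about 5.3%, limit read from the data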;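 also: 0% = Tm of DMSO wells and 100% = Tm with sodium orthovanadate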
DNMT1 inh conf = DNMT1 inhibition confirmation, single concentration; shares compounds with DNMT1 inh; DNMT1 molecular beacon HinP1I cleavage, fluorescence; inhibition, % at 10 µM; hit rate 8% among 2,300;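 active = average inhibition of at least 30% in the single-concentration confirmation test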
DNMT1 interf = beacon fluorescence artifact counter-screen; shares compounds with DNMT1 inh; DNMT1 molecular beacon spectral interference counterscreen, fluorescence 485/520; activation (fluorescence interference), % at 10 µM; hit rate 1% among 2,300;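 active = activation of at least 30% at 10 µM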;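 also: DNMT1 catalytic domain with a HinP1I cleavage step and a FAM/dabcyl DNA beacon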
Starred values were filed as active, the others as inactive.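 The calls were made as follows, unless noted: active = inhibition of at least 30% at 20 µM; inactive = the rest.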

CC(C)/C=N/Nc1nc(-c2ccc(Br)cc2)cs1 was read as STEP inh -2.4, Scp-1 inhibitor -2.0, LMPTP inh 2.4, DNMT1 inh -9.7, NadD inh 2.0 and SUMO1 PPI mod -7.2.
`CCCCNC(=O)c1nc(-c2cc3ccccc3[nH]2)oc1-c1ccccc1` gave LMPTP inh -1.7 and SUMO1 PPI mod -10.3.
Screening COC(=O)N/N=C/c1ccc(OC(=O)/C=C/c2ccco2)cc1 returned STEP inh 5.6, Scp-1 inhibitor 55.5*, LMPTP inh 4.9, DNMT1 inh 52.8*, NadD inh -5.4, SUMO1 PPI mod -12.5, Scp1 confirm 9.4, MG interference -21.1, DNMT1 inh conf 2.8 and DNMT1 interf 5.9.
C=CCn1c(O)c(N=NC(=O)CNC(=O)/C=C/c2ccco2)c2ccccc21 was read as STEP inh 11.9, Scp-1 inhibitor 90.1*, LMPTP inh 20.5, DNMT1 inh 93.1*, NadD inh 15.7, SUMO1 PPI mod -6.4, Scp1 confirm 48.5*, MG interference -16.9, Scp1 DSF 4.7, DNMT1 inh conf 10.5 and DNMT1 interf 1.5.
`O=C(C(=O)N1CCN(C(=O)OCc2ccccc2)CC1)c1cccnc1` gave LMPTP inh -1.2 and SUMO1 PPI mod -1.8.
For CC(C)COc1ccc(-c2nn(-c3ccccc3)cc2CO)cc1 the results were STEP inh -0.1, Scp-1 inhibitor -16.7, LMPTP inh 4.6, DNMT1 inh -0.8, NadD inh -8.9 and SUMO1 PPI mod -1.5.
For CC(=O)Nc1ccc2c(COC(=O)CC3Sc4ccccc4NC3=O)cc(=O)oc2c1 (centres undefined) the results were STEP inh 12.1, Scp-1 inhibitor 57.1*, LMPTP inh 14.2, DNMT1 inh 60.2*, NadD inh 7.0, SUMO1 PPI mod 2.1, Scp1 confirm 69.8*, MG interference -9.8, Scp1 DSF 3.7, DNMT1 inh conf 10.2 and DNMT1 interf 3.5.
For COC(=O)c1cc(C(=O)c2cc(F)ccc2O)cn2c(=O)c3c(C)c(C)sc3nc12 the results were STEP inh 0.2, Scp-1 inhibitor -5.2, LMPTP inh 2.1, DNMT1 inh -3.3, NadD inh 14.9 and SUMO1 PPI mod -16.0.
`COc1ccc(NC(=O)/C(C#N)=C/c2ccc(Br)o2)cc1` gave STEP inh 6.3, Scp-1 inhibitor 76.7*, LMPTP inh 22.7, DNMT1 inh 99.1*, NadD inh -1.8, SUMO1 PPI mod 1.3, Scp1 confirm 55.6*, MG interference -14.0, Scp1 DSF 5.5*, DNMT1 inh conf 1.3 and DNMT1 interf 1.4.
COc1ccc(C(=O)Nc2cc3c(oc2=O)CCCC3=O)cc1 was read as STEP inh 1.1, Scp-1 inhibitor 57.1*, LMPTP inh 1.5, DNMT1 inh 68.3*, NadD inh -5.5, SUMO1 PPI mod -13.2, Scp1 confirm 43.7*, MG interference -6.2, Scp1 DSF -1.8, DNMT1 inh conf 2.3 and DNMT1 interf 0.8.
